Data from ChEMBL document CHEMBL3784950, “Higginsianins A and B, Two Diterpenoid α-Pyrones Produced by Colletotrichum higginsianum, with in Vitro Cytostatic Activity” (J Nat Prod, 2016).
Active and inactive are the calls of the source. No cut-off for these calls is given here.

Key:
[1] = (§1) Antiproliferative activity against human Hs683 cells assessed as cell viability after 72 hrs by MTT assay; assay type: functional, cell-based; conditions: Hs 683, 72 h
How it was run: (§2)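 Cells cultured 72 h with compound; MTT conversion to formazan read by spectrophotometry as a measure of metabolically active cells. IC50 is the concentration that reduces growth by 50% relative to control optical density. Six replicates per condition; one or two independent sextuplicate experiments.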

SK-MEL-28 = experiment: Antiproliferative activity against human SK-MEL-28 cells assessed as cell viability after 72 hrs by MTT assay; assay type: functional, cell-based; conditions: for IC50: SK-MEL-28, 72 h; how it was run: as §2
[2] = (§3) Antiproliferative activity against mouse B16F10 cells assessed as cell viability after 72 hrs by MTT assay; assay type: functional, cell-based; conditions: B16-F10, 72 h; how it was run: as §2
A549 = experiment: Antiproliferative activity against human A549 cells assessed as cell viability after 72 hrs by MTT assay; assay type: functional, cell-based; conditions: for IC50: A549, 72 h; how it was run: as §2
MCF7 = experiment: Antiproliferative activity against human MCF7 cells assessed as cell viability after 72 hrs by MTT assay; assay type: functional, cell-based; conditions: for IC50: MCF7, 72 h; how it was run: as §2
[3] = (§4) Antiproliferative activity against human U373 cells assessed as cell viability after 72 hrs by MTT assay; assay type: functional, cell-based, U-373MG ATCC; conditions: U373 MG; how it was run: as §2
[4] = Antiproliferative activity against human Hs683 cells assessed as growth inhibition at 1 uM after 72 hrs by quantitative video microscopic analysis relative to control; assay type: functional; conditions: Hs 683, 72 h, read-out: GI
How it was run: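 Hs683 cells filmed by computer-assisted phase-contrast microscopy at 1 μM and 40 μM versus control. Global growth is the cell count on the last image divided by that on the first, taken at 24, 48 and 72 h. The GGR index is treated global growth divided by control global growth. Run once in duplicate; mean ± SEM.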

Hs 683 [5] = experiment: Cytostatic activity against human Hs683 cells assessed as morphological changes at 1 uM after 48 hrs by phase contrast microscopic analysis; assay type: functional, cell-based
How it was run: (§5)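 Phase-contrast microscopy of Hs683 glioma cells treated at 1 versus 50 μM, judging cytostatic versus cytotoxic morphology.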

Hs 683 [6] = experiment: Cytotoxicity against human Hs683 cells assessed as morphological changes at 50 uM after 48 hrs by phase contrast microscopic analysis; assay type: functional, cell-based; how it was run: as §5
[7] = Stability in human Hs683 cells assessed as photosensitivity at 1 to 40 uM by quantitative video microscopic analysis; assay type: ADME, cell-based; conditions: hs 683, 40 µM
[8] = Stability in human Hs683 cells assessed as photoactivity at 1 to 40 uM by quantitative video microscopic analysis; assay type: ADME, cell-based; conditions: hs 683, 40 µM
Hs 683 [9] = experiment: as §1; assay type: functional, cell-based; how it was run: as §2
U-373MG ATCC = experiment: as §4; assay type: functional, cell-based; how it was run: as §2
B16-F10 = experiment: as §3; assay type: functional, cell-based; how it was run: as §2

SMILES	IC50 (SK-MEL-28)	IC50 (A549)	IC50 (MCF7)	Stability [7]	Stability [8]	IC50 [1]	IC50 [2]	IC50 [3]	inhibition of growth at 1 µM [4]	Activity (Hs 683 [5])	Activity (Hs 683 [6])	Activity (Hs 683 [9])	Activity (SK-MEL-28)	Activity (U-373MG ATCC)	Activity (B16-F10)	Activity (A549)	Activity (MCF7)
C=C1CC[C@H]2[C@](C)(CCC=C(C)C)[C@H](O)CC[C@]2(C)[C@@H]1Cc1c(O)c(C)c(C)oc1=O	88 µM	29 µM	2 µM	–	–	2000 nM	3000 nM	84 µM	–	–	–	–	–	–	–	–	–
C=C1CC[C@@H]2[C@](C)(CC[C@H](O)[C@@]2(C)CCC=C(C)C)[C@@H]1Cc1c(O)c(C)c(C)oc1=O	–	–	–	–	–	–	–	–	–	–	–	inactive	inactive	inactive	inactive	inactive	inactive
C=C1CC[C@H]2[C@]3(C)C[C@@H](C=C(C)C)O[C@H]3CC[C@]2(C)[C@@H]1Cc1c(O)c(C)c(C)oc1=O	–	–	–	–	–	–	–	–	–	–	–	inactive	inactive	inactive	inactive	inactive	inactive

The next lines start with results.

IC50 (SK-MEL-28)	IC50 (A549)	IC50 (MCF7)	Stability [7]	Stability [8]	SMILES	IC50 [1]	IC50 [2]	IC50 [3]	inhibition of growth at 1 µM [4]	Activity (Hs 683 [5])	Activity (Hs 683 [6])	Activity (Hs 683 [9])	Activity (SK-MEL-28)	Activity (U-373MG ATCC)	Activity (B16-F10)	Activity (A549)	Activity (MCF7)
48 µM	16 µM	38 µM	–	–	C=C1CC[C@@H]2[C@](C)(CC[C@H]3O[C@H](C=C(C)C)C[C@@]23C)[C@@H]1Cc1c(OC)c(C)c(C)oc1=O	400 nM	1000 nM	–	–	–	–	–	–	–	–	–	–
73 µM	33 µM	19 µM	Stable	Stable	C=C1CC[C@@H]2[C@](C)(CC[C@H]3O[C@H](C=C(C)C)C[C@@]23C)[C@@H]1Cc1c(O)c(C)c(C)oc1=O	1000 nM	1000 nM	63 µM	50%	Active	Active	–	–	–	–	–	–
51 µM	35 µM	24 µM	–	–	C=C1CC[C@@H]2[C@](C)(CC[C@H]3CO[C@H](C=C(C)C)C[C@]32C)[C@@H]1Cc1c(O)c(C)c(C)oc1=O	49000 nM	25000 nM	–	–	–	–	–	–	–	–	–	–
84 µM	47 µM	41 µM	–	–	C=C1CC[C@@H]2[C@](C)(CC[C@H]3O[C@H](C=C(C)C)C[C@@]23C)[C@@H]1Cc1c(OC(C)=O)c(C)c(C)oc1=O	1000 nM	2000 nM	–	–	–	–	–	–	–	–	–	–
